# Results published in PMC9575670 (Journal of Medicinal Chemistry, 2022).
# How the values were obtained:
# MCF-7 cells = assay: Cell cycle analysis by flow cytometry; assay type: cell-based, human; details: MCF-7, up to 1.0 μM, 24 h, compared to vehicle
# [1] = tested on: cancer cell lines (ASPC-1, A549, MCF-7, HCT 116); assay: MTT in vitro antiproliferation assay, cancer cell line panel; assay type: cell-based, human; details: for IC50: Homo sapiens, 24 h, read-out: IC50 values in cancer cell lines (range); for selectivity index (SI) / cancer cell selectivity over normal cells (MRC-5), range: range over cancer cell lines vs MRC-5
# [2] = tested on: lung cancer (A549) cell line; assay: MTT in vitro antiproliferation assay, A549; assay type: cell-based, human; details: for IC50: Homo sapiens, A549, 24 h, read-out: IC50 ± SD A549; for selectivity index (SI), cancer cells (A549) over normal cells (MRC-5): IC50 MRC-5 / IC50 A549
# [3] = tested on: lung normal (MRC-5) cell line; assay: MTT in vitro antiproliferation assay, MRC-5; assay type: cell-based; details: Homo sapiens, MRC5, 24 h, read-out: IC50 ± SD MRC-5
# [4] = tested on: colon cancer (HCT 116) cell line; assay: MTT in vitro antiproliferation assay, HCT 116; assay type: cell-based; details: Homo sapiens, HCT-116, 24 h, read-out: IC50 ± SD HCT 116
# A549 cells = assay: Cell cycle analysis by flow cytometry; assay type: cell-based, human; details: A549, up to 1.0 μM, 24 h, compared to vehicle
# [5] = tested on: lung normal IMR-90 cell line; assay: MTT in vitro antiproliferation assay, IMR-90; assay type: cell-based; details: Homo sapiens, IMR-90, 24 h, read-out: IC50 ± SD IMR-90
# [6] = tested on: normal CCD-18Co cell line; assay: MTT in vitro antiproliferation assay, CCD-18Co; assay type: cell-based; details: Homo sapiens, 24 h, read-out: IC50 ± SD CCD-18Co
# tubulin = assay: In vitro tubulin polymerization assay; assay type: biochemical; details: 20 μM, compared to vehicle control
# [7] = tested on: breast cancer (MCF-7) cell line; assay: MTT in vitro antiproliferation assay, MCF-7; assay type: cell-based; details: Homo sapiens, MCF7, 24 h, read-out: IC50 ± SD MCF-7
# [8] = tested on: pancreatic cancer (ASPC-1) cell line; assay: MTT in vitro antiproliferation assay, ASPC-1; assay type: cell-based; details: Homo sapiens, ASPC1, 24 h, read-out: IC50 ± SD ASPC-1
# 4T1 cells tumor = assay: In vivo antitumor activity, 4T1 xenograft model, 11 day study; set-up: species or system BALB/c mice; details: G4 DOX: 2 mg/kg IP once in 3 days
# Summary of the method: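 BALB/c mice received 4T1 cells (1 × 10^5/mouse) subcutaneously into the left mammary fat pad. Caliper volume = length × width²/2. At about 50 mm³, mice were allocated to four groups, unrandomized and unblinded. All dosing was IP: 0.9% saline vehicle; test compound 0.711 or 1.422 mg/kg (days 1–3) then 14.22 or 28.44 mg/kg (days 4–11); doxorubicin 2 mg/kg every 3 days. Tumours were excised on day 12 and volume and mass measured; one-way ANOVA.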
Structure (SMILES),IC50 [1] [µM],IC50 [2] [µM],IC50 [4] [µM],IC50 [7] [µM],IC50 [8] [µM],accumulation of cells in the G2/M phase (MCF-7 cells),times lower activity than the CLC and NOZ ([1]; IC50 comparison),"selectivity index (SI), cancer cells (A549) over normal cells (MRC-5) [2]",IC50 [3] [µM],accumulation of cells in the G2/M phase (A549 cells),IC50 [5] [µM],IC50 [6] [µM],effect on tubulin polymerization (tubulin),"selectivity index (SI) / cancer cell selectivity over normal cells (MRC-5), range [1]",average tumor mass reduction at the endpoint (4T1 cells tumor) [%],average tumor volume reduction at the endpoint compared to G1 (4T1 cells tumor) [%]
"CCCSc1ccc2nc(NC(=O)OC)[nH]c2c1 [Al, albendazole]",52.7 to 72.4,72.4,52.7,59,56.3,slight accumulation of cells in the G2/M phase,7–10,1.32,96.1,slight accumulation of cells in the G2/M phase,285,119,inhibition of tubulin polymerization,–,–,–
"CC(=O)O[C@H]1C(=O)[C@@]2(C)[C@H]([C@H](OC(=O)c3ccccc3)[C@]3(O)C[C@H](OC(=O)[C@H](O)[C@@H](NC(=O)c4ccccc4)c4ccccc4)C(C)=C1C3(C)C)[C@]1(OC(C)=O)CO[C@@H]1C[C@@H]2O [PCL, paclitaxel]",–,–,–,–,–,–,–,–,–,–,–,–,enhanced the tubulin polymerization,–,–,–
COc1cccc2c1C(=O)c1c(O)c3c(c(O)c1C2=O)C[C@@](O)(C(=O)CO)C[C@@H]3O[C@H]1C[C@H](N)[C@H](O)[C@H](C)O1 [doxorubicin],–,–,–,–,–,–,–,–,–,–,–,–,–,–,14.5,29.4

# Further lines, with some results ahead:
IC50 [1] [µM],IC50 [2] [µM],IC50 [4] [µM],IC50 [7] [µM],IC50 [8] [µM],Structure (SMILES),accumulation of cells in the G2/M phase (MCF-7 cells),times lower activity than the CLC and NOZ ([1]; IC50 comparison),"selectivity index (SI), cancer cells (A549) over normal cells (MRC-5) [2]",IC50 [3] [µM],accumulation of cells in the G2/M phase (A549 cells),IC50 [5] [µM],IC50 [6] [µM],effect on tubulin polymerization (tubulin),"selectivity index (SI) / cancer cell selectivity over normal cells (MRC-5), range [1]",average tumor mass reduction at the endpoint (4T1 cells tumor) [%],average tumor volume reduction at the endpoint compared to G1 (4T1 cells tumor) [%]
131 to 182,139,156,131,182,"CCCSc1ccc2[nH]c(N[C@H]3O[C@@H](CO)[C@H](O)[C@@H](O)[C@@H]3O)nc2c1 [Al–G, albendazole amine glucose conjugate]",slight accumulation of cells in the G2/M phase,–,–,895,slight accumulation of cells in the G2/M phase,> 1000,701,inhibition of tubulin polymerization,five to seven times,–,–
–,10.8,6.82,7.41,10.5,"COC(=O)Nc1nc2ccc(C(=O)c3cccs3)cc2[nH]1 [NOZ, nocodazole]",–,–,1.2,12,–,–,–,inhibited,1.1–1.8,–,–
